According to ChEMBL document CHEMBL1135582, “Synthesis and structure-activity relationships of amide and hydrazide analogues of the cannabinoid CB(1) receptor antagonist N-(piperidinyl)- 5-(4-chlorophenyl)-1-(2,4-dichlorophenyl)-4-methyl-1H-pyrazole-3-carboxamide (SR141716)” (J Med Chem, 2002):

Tests used:
[1] = organism: Rattus norvegicus; test: The effective concentration using [35S]GTP-gamma-S binding assay in rat membranes; type: functional
[2] = Selectivity measured as CB2/CB1
[3] = organism: Rattus norvegicus; test: Maximum concentration based on [35S]GTP-gamma-S binding assay in rat membranes; type: functional
[4] = target: T1, Cannabinoid receptor (Mus musculus) (UniProt P47746+P47936); test: Dissociation Constant in Mouse isolated vas deferens at 316 nM of compound using cannabinoid receptor agonist WIN-55 212-2 (95% confidence limits); type: functional, tissue-based
How it was run: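 Vasa deferentia from albino MF1 mice (26–44 g) in organ bath, electrically stimulated until twitch amplitude stable. Antagonist (DMSO vehicle) added 30 min before cumulative agonist additions at 5 min intervals, stimulating final 2 min of each. Inhibition relative to pre-agonist twitch; KB from single concentration ratio, (x − 1) = B/KB, via (2 + 2) parallel line assay; 95% confidence limits; n = 5 or 6.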

[5] = target: T2, Cannabinoid receptor 1 (Rattus norvegicus, UniProt P20272); test: Binding affinity in a competition assay by displacement of [3H]- SR-141716 from Cannabinoid receptor 1 in rat whole brain membrane preparation; type: cell membranes
[6] = target: Cannabinoid receptor 2 (Homo sapiens, UniProt P34972); test: Binding affinity at cannabinoid receptor 2 in a competition assay with [3H]CP-55940 as radioligand
[7] = target: T2, Cannabinoid receptor 1; test: Binding affinity in a competition assay by displacement of [3H]CP-55940 from Cannabinoid receptor 1 in rat whole brain membrane preparation; type: cell membranes
[8] = target: T1, Cannabinoid receptor (Mus musculus); test: Dissociation Constant in Mouse isolated vas deferens at 316 nM of compound using cannabinoid receptor agonist WIN-55 212-2; type: functional, tissue-based
How it was run: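 Vasa deferentia from MF1 mice (26–44 g) were electrically stimulated in an organ bath until twitches were stable. Percent twitch inhibition was measured. KB came from a single concentration ratio via (x−1)=B/KB, with ratios from (2+2) parallel line assays. Results are means with 95% confidence limits.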

[9] = target: T1, Cannabinoid receptor (Mus musculus); test: Dissociation Constant in Mouse isolated vas deferens at 31.6 nM of compound using cannabinoid receptor agonist WIN-55 212-2

T1 sequence (P47746 whole entry, looked up): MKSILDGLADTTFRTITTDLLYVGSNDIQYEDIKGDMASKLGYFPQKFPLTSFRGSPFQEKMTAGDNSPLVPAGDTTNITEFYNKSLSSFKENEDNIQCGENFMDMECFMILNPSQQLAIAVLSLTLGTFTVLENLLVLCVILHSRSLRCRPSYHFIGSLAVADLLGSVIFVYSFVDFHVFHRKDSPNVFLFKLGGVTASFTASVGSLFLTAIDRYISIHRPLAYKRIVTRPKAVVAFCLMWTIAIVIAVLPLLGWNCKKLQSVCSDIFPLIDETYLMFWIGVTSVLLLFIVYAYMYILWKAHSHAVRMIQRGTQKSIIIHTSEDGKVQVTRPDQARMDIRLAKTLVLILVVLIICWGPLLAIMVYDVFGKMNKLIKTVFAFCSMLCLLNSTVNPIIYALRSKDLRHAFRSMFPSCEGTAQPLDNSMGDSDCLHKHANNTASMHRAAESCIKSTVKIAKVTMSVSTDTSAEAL
T1 sequence (P47936 whole entry, looked up): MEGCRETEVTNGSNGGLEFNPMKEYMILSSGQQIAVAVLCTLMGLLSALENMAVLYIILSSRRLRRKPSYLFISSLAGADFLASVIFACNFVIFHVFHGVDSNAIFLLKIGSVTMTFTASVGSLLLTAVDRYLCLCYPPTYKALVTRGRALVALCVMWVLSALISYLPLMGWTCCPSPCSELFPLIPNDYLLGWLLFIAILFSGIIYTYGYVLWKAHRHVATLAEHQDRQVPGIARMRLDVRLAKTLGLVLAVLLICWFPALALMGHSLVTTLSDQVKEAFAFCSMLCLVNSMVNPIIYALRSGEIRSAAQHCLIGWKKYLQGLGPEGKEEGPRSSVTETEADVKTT
T2 sequence (P20272 whole entry): as the sequence (P47746 whole entry, looked up) above, with D95E counted along it
Cannabinoid receptor 2, sequence (P34972 whole entry): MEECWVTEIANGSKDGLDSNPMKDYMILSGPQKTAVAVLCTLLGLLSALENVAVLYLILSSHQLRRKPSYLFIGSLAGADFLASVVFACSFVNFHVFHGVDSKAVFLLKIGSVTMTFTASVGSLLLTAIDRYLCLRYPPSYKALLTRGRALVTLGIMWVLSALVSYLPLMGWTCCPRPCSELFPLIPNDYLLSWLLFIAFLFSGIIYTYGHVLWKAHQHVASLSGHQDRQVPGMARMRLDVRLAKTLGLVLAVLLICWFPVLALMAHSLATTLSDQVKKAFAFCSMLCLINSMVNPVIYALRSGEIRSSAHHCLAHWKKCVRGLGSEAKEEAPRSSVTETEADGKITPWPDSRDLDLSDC

SMILES: CCCCNC(=O)c1nn(-c2ccc(Cl)cc2Cl)c(-c2ccc(Cl)cc2)c1C
- EC50 [1]: 8.54 µM
- Selectivity [2]: 119
- Emax [3]: -38.5

SMILES: Cc1c(C(=O)NCCO)nn(-c2ccc(Cl)cc2Cl)c1-c1ccc(Cl)cc1
- EC50 [1]: 1670 µM
- Selectivity [2]: 11
- Emax [3]: -76.5

SMILES: CCNC(=O)c1nn(-c2ccc(Cl)cc2Cl)c(-c2ccc(Cl)cc2)c1C
- EC50 [1]: 30.3 µM
- Selectivity [2]: 67
- Emax [3]: -46.9

SMILES: Cc1c(C(=O)NCCCO)nn(-c2ccc(Cl)cc2Cl)c1-c1ccc(Cl)cc1
- EC50 [1]: 241 µM
- Selectivity [2]: 8
- Emax [3]: -83.3

SMILES: Cc1c(C(=O)NN2CCOCC2)nn(-c2ccc(Cl)cc2Cl)c1-c1ccc(Cl)cc1
- EC50 [1]: 38.9 µM
- Kb [4]: 0.0125 µM
- Selectivity [2]: 105
- Emax [3]: -76.3

SMILES: CCCCCNC(=O)c1nn(-c2ccc(Cl)cc2Cl)c(-c2ccc(Cl)cc2)c1C
- EC50 [1]: 5.27 µM
- Emax [3]: -7.4

SMILES: Cc1c(C(=O)N[C@@H](C)CO)nn(-c2ccc(Cl)cc2Cl)c1-c1ccc(Cl)cc1
- Ki [5]: 0.123 µM
- Ki [6]: 5.9 µM
- EC50 [1]: 294 µM
- Ki [7]: 0.117 µM
- Selectivity [2]: 50
- Emax [3]: -83.8

SMILES: Cc1c(C(=O)NO)nn(-c2ccc(Cl)cc2Cl)c1-c1ccc(Cl)cc1
- Selectivity [2]: 5

SMILES: Cc1c(C(=O)N[C@H](C)CO)nn(-c2ccc(Cl)cc2Cl)c1-c1ccc(Cl)cc1
- Ki [5]: 0.0998 µM
- Ki [6]: 1.77 µM
- EC50 [1]: 292 µM
- Ki [7]: 0.117 µM
- Selectivity [2]: 15
- Emax [3]: -83

SMILES: Cc1c(C(=O)NC(C)C)nn(-c2ccc(Cl)cc2Cl)c1-c1ccc(Cl)cc1
- EC50 [1]: 16 µM
- Selectivity [2]: 59
- Emax [3]: -46.4

SMILES: Cc1c(C(=O)NC2CCCCC2)nn(-c2ccc(Cl)cc2Cl)c1-c1ccc(Cl)cc1
- EC50 [1]: 26 µM
- Selectivity [2]: 93
- Emax [3]: -22.1

SMILES: CCCNC(=O)c1nn(-c2ccc(Cl)cc2Cl)c(-c2ccc(Cl)cc2)c1C
- EC50 [1]: 11.1 µM
- Selectivity [2]: 99
- Emax [3]: -35.7

SMILES: CNNC(=O)c1nn(-c2ccc(Cl)cc2Cl)c(-c2ccc(Cl)cc2)c1C
- EC50 [1]: 12000 µM

SMILES: Cc1c(C(=O)NN)nn(-c2ccc(Cl)cc2Cl)c1-c1ccc(Cl)cc1
- EC50 [1]: 419 µM
- Selectivity [2]: 32
- Emax [3]: -71.7

SMILES: Cc1c(C(=O)NCC(C)C)nn(-c2ccc(Cl)cc2Cl)c1-c1ccc(Cl)cc1
- EC50 [1]: 7.54 µM
- Kb [8]: 0.0212 µM
- Selectivity [2]: 61
- Emax [3]: -11

SMILES: CCCCCCNC(=O)c1nn(-c2ccc(Cl)cc2Cl)c(-c2ccc(Cl)cc2)c1C
- Kb [9]: 0.0154 µM
- EC50 [1]: 29.4 µM
- Selectivity [2]: 378
- Emax [3]: -13

SMILES: Cc1c(C(=O)NCCCCO)nn(-c2ccc(Cl)cc2Cl)c1-c1ccc(Cl)cc1
- EC50 [1]: 304 µM
- Emax [3]: -79.5

SMILES: CCNNC(=O)c1nn(-c2ccc(Cl)cc2Cl)c(-c2ccc(Cl)cc2)c1C
- EC50 [1]: 495 µM
